The source made the active and inactive calls. The rule behind the calls is not given here. Peptide text beside a SMILES is read from it. * marks the point of attachment. Cbz = O=C(OCc1ccccc1)*
What was measured:
[1] = target: Prolyl endopeptidase FAP (Homo sapiens) (UniProt Q12884); assay: Inhibition of human recombinant FAP at 100 uM using fluorogenic DPP substrate1 relative to control
[2] = target: T1, Prolyl endopeptidase (Homo sapiens, UniProt P48147); assay: (§1) Inhibition of recombinant human POP pre-incubated for 30 mins before addition of ZGP-pNA substrate by absorbance assay
T1 sequence (P48147 whole entry): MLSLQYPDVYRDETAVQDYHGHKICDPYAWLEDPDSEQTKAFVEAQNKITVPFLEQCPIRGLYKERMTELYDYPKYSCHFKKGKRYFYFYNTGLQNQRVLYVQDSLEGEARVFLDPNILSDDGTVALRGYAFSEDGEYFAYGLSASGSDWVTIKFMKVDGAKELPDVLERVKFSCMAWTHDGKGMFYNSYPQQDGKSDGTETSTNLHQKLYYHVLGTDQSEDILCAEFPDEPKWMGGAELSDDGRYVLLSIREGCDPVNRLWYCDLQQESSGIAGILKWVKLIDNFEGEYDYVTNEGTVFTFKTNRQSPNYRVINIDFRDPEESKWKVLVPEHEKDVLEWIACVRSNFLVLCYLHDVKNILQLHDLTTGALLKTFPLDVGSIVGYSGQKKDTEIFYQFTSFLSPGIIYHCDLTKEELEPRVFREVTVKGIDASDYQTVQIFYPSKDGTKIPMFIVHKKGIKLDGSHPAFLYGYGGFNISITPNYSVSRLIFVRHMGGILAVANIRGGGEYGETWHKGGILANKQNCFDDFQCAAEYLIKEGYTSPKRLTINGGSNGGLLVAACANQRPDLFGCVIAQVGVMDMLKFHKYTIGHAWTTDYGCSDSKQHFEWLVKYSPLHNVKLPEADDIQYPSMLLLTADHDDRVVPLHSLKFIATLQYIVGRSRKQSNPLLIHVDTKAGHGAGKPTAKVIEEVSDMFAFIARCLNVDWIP

[3] = target: T2, Prolyl endopeptidase (Homo sapiens) (UniProt P48147); assay: as §1
T2 sequence (whole entry): T1 sequence (P48147 whole entry)

[4] = Drug metabolism in buffer assessed as formation of [(2R)-1-(2-benzyl-3-oxo-isoindoline-4-carbonyl)pyrrolidin-2-yl]boronic acid after 10 mins by LC-MS analysis
Procedure, shortened: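 Boronic ester hydrolysis was followed by LC-MS (UHPLC-QTOF, positive ESI). Ester from a 100 mM DMSO stock was diluted 1:10 into buffer in a capped autosampler vial. Aliquots were taken at 5 min intervals and loop-injected in 1:1 water/acetonitrile with 0.1% formic acid. The boronic ester remaining was tracked over time.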

[5] = target: Prolyl endopeptidase FAP (Homo sapiens) (UniProt Q12884); assay: Inhibition of human recombinant FAP at 10 uM using fluorogenic DPP substrate1 relative to control
[6] = target: T3, Prolyl endopeptidase FAP (Homo sapiens, UniProt Q12884); assay: Inhibition of FAP (unknown origin)
T3 sequence (Q12884 whole entry): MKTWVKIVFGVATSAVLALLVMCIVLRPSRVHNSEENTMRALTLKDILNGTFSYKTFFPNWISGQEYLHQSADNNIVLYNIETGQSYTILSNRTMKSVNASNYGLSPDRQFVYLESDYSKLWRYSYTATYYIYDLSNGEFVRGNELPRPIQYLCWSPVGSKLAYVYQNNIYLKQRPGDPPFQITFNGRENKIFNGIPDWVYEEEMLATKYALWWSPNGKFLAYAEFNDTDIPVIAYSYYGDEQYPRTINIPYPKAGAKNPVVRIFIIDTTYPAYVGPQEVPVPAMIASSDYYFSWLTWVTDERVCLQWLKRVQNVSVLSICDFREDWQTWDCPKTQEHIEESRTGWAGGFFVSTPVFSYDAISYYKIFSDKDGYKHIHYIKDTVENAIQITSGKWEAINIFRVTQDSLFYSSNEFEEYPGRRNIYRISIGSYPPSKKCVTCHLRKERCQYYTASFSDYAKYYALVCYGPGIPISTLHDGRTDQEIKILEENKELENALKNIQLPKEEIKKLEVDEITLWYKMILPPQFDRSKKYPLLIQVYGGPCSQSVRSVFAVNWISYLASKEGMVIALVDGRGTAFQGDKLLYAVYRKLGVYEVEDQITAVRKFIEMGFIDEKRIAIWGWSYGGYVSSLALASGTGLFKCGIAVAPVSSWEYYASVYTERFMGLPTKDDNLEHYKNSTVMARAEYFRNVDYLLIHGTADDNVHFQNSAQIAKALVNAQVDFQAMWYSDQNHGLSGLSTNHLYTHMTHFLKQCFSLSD

SMILES	inhibition [1]	also measured
N#C[C@@H]1C[C@H](F)CN1C(=O)c1cccc2c1C(=O)N(Cc1ccccc1)C2	< 5%	Ki [2]: 0.17 µM
O=C(c1cccc2c1C(=O)N(Cc1ccccc1)C2)N1CC[C@@H](F)C1	< 5%	
O=C(c1cccc2c1C(=O)N(Cc1ccccc1)C2)N1CCCC1	< 5%	
CC1(C)[C@@H]2C[C@@H](O)[C@@](C)(O)[C@H]1C2		inhibition [3]: inactive
N#C[C@@H]1C[C@@H](F)CN1C(=O)c1cccc2c1C(=O)N(Cc1ccccc1)C2	< 5%	Ki [2]: > 100 µM
N#C[C@@H]1CCCN1C(=O)c1cccc2c1C(=O)N(Cc1ccccc1)C2	20%	
CC1(C)[C@H]2C[C@@H]3OB([C@@H]4CCCN4C(=O)c4cccc5c4C(=O)N(Cc4ccccc4)C5)O[C@]3(C)[C@@H]1C2	< 5%	Drug metabolism [4]: 90%
N#C[C@@H]1CC(F)(F)CN1C(=O)c1cccc2c1C(=O)N(Cc1ccccc1)C2	< 5%	Ki [2]: 3.3 µM
O=C[C@@H]1CCCN1C(=O)c1cccc2c1C(=O)N(Cc1ccccc1)C2	80%	inhibition [5]: 11%
CC(C)[C@H](NC(=O)c1ccncc1)C(=O)N1CCC[C@H]1B(O)O		IC50 [6]: > 100 µM
O=C[C@@H]1CCCN1C(=O)[C@@H]1CCCN1C(=O)OCc1ccccc1 (Cbz-Pro-Pro-aldehyde)	< 5%	
O=C(c1cccc2c1C(=O)N(Cc1ccccc1)C2)N1CC[C@H](F)C1	< 5%	
